Measurements from ChEMBL document CHEMBL1153939, “Novel antagonists of serotonin-4 receptors: synthesis and biological evaluation of pyrrolothienopyrazines” (Bioorg Med Chem, 2009).

How the values were obtained:
[1] = molecular target: 5-hydroxytryptamine receptor 4 (Cavia porcellus, UniProt O70528); test: Displacement of [3H]GR-113808 from 5HT4 receptor in guinea pig striatum membrane; assay type: cell membranes
In short: (§1)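 Guinea pig membranes (15 µg protein/mL) incubated 30 min at 37 °C with 0.6 nM [3H]GR113808 in 50 mM HEPES, pH 7.4, with fixed test concentrations. Nonspecific binding defined with 10 µM serotonin.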

[2] = molecular target: T1, 5-hydroxytryptamine receptor 3A (Homo sapiens, UniProt P46098); test: Displacement of [3H]granisetron form 5HT3 receptor in hybrid […] cells; assay type: cell-based
T1 sequence (P46098 whole entry): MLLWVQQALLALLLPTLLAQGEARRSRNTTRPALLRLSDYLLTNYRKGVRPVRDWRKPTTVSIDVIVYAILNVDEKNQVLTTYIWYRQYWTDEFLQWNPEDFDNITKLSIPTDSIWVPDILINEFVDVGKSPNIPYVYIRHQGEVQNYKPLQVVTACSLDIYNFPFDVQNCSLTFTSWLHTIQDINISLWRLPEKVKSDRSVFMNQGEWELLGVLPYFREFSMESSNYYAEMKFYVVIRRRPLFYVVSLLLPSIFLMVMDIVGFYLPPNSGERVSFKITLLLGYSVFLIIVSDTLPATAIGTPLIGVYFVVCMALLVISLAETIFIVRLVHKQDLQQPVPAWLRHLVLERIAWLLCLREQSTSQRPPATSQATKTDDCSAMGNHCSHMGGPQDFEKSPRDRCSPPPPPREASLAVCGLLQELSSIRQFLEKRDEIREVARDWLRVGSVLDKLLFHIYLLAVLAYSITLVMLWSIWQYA
In short: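 NG108-15 cell membranes (0.5 mg protein/mL) incubated 60 min at 25 °C with 1 nM [3H]granisetron in 50 mM Tris-HCl, pH 7.4, plus 25 mM NaCl. Percent inhibition measured at 10^-6 and 10^-7 M; for some compounds Ki calculated from 8–10-point inhibition curves (Ki ± SEM).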

[3] = molecular target: 5-hydroxytryptamine receptor 4 (Cavia porcellus) (UniProt O70528); test: Displacement of [3H]GR-113808 from 5HT4 receptor in guinea pig striatum membrane at 10 nM; assay type: cell membranes; in short: as §1
Sequence of 5-hydroxytryptamine receptor 4 (Cavia porcellus) (O70528 whole entry): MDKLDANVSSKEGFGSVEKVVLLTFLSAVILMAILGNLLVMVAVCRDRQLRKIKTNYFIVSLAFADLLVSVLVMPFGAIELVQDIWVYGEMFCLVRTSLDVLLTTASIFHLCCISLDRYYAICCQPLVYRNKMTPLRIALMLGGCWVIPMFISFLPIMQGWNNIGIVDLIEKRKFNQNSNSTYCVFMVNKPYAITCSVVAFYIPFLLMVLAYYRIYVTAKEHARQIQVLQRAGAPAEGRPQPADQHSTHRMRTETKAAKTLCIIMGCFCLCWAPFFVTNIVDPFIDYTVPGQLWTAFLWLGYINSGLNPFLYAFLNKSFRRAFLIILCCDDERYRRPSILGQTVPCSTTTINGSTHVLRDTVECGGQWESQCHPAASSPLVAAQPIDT

[4] = molecular target: T2, 5-hydroxytryptamine receptor 1A (Homo sapiens, UniProt P08908); test: Displacement of [3H]8OH-DPAT from human recombinant 5HT1A receptor
T2 sequence (P08908 whole entry): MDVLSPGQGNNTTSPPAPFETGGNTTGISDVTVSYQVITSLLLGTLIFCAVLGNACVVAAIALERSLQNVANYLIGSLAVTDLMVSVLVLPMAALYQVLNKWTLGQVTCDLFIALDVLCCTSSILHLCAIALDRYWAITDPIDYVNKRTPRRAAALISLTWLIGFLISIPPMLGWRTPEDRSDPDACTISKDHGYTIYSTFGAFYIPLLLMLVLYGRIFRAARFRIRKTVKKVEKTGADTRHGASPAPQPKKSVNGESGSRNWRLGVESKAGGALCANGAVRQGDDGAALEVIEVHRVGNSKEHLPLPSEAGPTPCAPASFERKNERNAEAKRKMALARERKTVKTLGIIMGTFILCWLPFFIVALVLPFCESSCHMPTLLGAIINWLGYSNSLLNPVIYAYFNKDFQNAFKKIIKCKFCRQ

[5] = molecular target: 5-hydroxytryptamine receptor 2A (Homo sapiens, UniProt P28223); test: Displacement of [3H]ketanserin form human recombinant 5HT2A receptor
Sequence of 5-hydroxytryptamine receptor 2A (P28223 whole entry): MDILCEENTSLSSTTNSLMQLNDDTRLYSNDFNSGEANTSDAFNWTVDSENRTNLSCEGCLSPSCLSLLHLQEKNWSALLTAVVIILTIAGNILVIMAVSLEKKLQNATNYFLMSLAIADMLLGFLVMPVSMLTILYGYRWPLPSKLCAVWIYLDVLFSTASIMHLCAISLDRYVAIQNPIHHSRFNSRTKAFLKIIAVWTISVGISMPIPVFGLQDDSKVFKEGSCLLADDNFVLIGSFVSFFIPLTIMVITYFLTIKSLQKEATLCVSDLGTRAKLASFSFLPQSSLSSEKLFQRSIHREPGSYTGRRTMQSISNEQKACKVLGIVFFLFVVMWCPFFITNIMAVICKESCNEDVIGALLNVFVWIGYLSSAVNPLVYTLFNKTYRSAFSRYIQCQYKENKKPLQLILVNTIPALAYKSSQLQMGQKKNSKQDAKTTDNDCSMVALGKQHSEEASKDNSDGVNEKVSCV

[6] = molecular target: 5-hydroxytryptamine receptor 2B (Homo sapiens, UniProt P41595); test: Displacement of [3H]mesulergine from human recombinant 5HT2B receptor
Sequence of 5-hydroxytryptamine receptor 2B (P41595 whole entry): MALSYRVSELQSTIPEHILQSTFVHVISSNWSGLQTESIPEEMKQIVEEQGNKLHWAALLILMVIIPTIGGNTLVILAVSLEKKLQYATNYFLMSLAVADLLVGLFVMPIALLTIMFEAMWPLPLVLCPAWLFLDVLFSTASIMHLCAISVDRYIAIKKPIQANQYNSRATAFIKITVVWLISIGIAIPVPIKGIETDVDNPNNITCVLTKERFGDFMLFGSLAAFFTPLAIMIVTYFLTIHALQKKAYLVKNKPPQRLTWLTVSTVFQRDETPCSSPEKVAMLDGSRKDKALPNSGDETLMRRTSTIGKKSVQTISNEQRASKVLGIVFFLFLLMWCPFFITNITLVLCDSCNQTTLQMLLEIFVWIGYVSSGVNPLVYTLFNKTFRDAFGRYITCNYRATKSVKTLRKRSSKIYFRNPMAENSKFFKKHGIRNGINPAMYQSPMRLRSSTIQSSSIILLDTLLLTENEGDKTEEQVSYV

[7] = molecular target: T3, 5-hydroxytryptamine receptor 2C (Homo sapiens, UniProt P28335); test: Displacement of [3H]mesulergine from human recombinant 5HT2C receptor
T3 sequence (P28335 whole entry): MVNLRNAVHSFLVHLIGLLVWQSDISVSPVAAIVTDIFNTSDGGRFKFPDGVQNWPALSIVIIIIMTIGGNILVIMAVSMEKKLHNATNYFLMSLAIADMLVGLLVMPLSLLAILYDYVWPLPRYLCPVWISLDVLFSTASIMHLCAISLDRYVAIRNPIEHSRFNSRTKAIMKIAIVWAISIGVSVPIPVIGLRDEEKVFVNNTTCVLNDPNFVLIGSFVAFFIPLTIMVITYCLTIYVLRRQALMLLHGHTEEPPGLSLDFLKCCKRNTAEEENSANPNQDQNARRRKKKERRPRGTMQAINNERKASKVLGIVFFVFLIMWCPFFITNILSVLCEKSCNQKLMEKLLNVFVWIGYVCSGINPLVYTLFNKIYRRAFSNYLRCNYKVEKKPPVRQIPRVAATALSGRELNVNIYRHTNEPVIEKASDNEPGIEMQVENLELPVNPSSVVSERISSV

[8] = molecular target: T1, 5-hydroxytryptamine receptor 3A; test: Displacement of [3H]granisetron from human recombinant 5HT3 receptor
[9] = molecular target: 5-hydroxytryptamine receptor 6 (Homo sapiens, UniProt P50406); test: Displacement of [3H]LSD form human recombinant 5HT6 receptor
Sequence of 5-hydroxytryptamine receptor 6 (P50406 whole entry): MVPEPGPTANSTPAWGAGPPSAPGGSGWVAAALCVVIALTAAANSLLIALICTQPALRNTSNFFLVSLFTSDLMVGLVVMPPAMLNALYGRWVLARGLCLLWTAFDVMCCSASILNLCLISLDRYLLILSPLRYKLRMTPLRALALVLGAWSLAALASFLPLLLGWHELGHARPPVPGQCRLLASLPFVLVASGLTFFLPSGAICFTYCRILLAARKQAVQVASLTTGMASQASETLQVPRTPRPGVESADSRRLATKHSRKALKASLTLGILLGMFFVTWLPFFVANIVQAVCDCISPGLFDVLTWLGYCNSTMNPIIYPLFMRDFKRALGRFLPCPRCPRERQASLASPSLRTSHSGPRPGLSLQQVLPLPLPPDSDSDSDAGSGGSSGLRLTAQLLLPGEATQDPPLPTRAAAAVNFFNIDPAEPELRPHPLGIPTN
In short: (§2)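 Membranes from sf9 cells expressing human 5-HT6 (14 µg/mL) or 5-HT7 (38 µg/mL) incubated 90 min at 27 °C with 2 nM [3H]LSD in 50 mM Tris-HCl containing 10 mM MgSO4 and 0.5 mM EDTA. Nonspecific binding defined with clozapine (10 and 250 µM).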

[10] = molecular target: 5-hydroxytryptamine receptor 7 (Homo sapiens, UniProt P34969); test: Displacement of [3H]LSD form human recombinant 5HT7 receptor; in short: as §2
Sequence of 5-hydroxytryptamine receptor 7 (P34969 whole entry): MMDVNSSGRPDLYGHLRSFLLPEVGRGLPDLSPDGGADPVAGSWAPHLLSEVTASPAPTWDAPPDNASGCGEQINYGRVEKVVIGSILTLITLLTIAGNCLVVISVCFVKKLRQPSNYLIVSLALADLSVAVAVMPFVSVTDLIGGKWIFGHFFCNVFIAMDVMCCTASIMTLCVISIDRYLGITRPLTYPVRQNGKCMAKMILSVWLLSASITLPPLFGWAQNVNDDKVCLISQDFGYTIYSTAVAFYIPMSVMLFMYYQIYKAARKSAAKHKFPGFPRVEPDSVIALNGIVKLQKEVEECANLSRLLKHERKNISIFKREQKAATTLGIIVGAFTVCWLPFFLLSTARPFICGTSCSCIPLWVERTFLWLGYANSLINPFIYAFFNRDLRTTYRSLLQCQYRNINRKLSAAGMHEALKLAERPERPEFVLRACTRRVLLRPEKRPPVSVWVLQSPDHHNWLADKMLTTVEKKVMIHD

[11] = molecular target: 5-hydroxytryptamine receptor 4 (Cavia porcellus) (UniProt O70528); test: Displacement of [3H]GR-113808 from 5HT4 receptor in guinea pig striatum membrane at 1 uM; assay type: cell membranes; in short: as §1
Mus musculus [12] = test: Acute toxicity in NMRI mouse assessed as behavioral changes at 25 mg/kg, ip by CNS activity test; assay type: organism-based, Central nervous system; parameters: dose 25 mg/kg, route intraperitoneal; details: in vivo
In short: (§3)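 Male NMRI mice (20–24 g) given ip drug in saline (10 mL/kg), groups of 4. Behavioural and neurological changes scored against controls by a standardized observation technique at 30 min, 3 h and 24 h post-dose. Approximate LD50 derived from deaths counted at 24 h.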

Mus musculus [13] = test: Acute toxicity in NMRI mouse assessed as behavioral changes at 5 mg/kg, ip by CNS activity test; assay type: organism-based, Central nervous system; parameters: dose 5 mg/kg, route intraperitoneal; details: in vivo; in short: as §3
Mus musculus [14] = test: Antinociceptive activity against acetic acid-induced writhing in NMRI mouse assessed as number of stretches at 0.01 mg/kg, ip by writhing test; assay type: functional; details: route intraperitoneal
In short: (§4)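 Groups of 8 male NMRI mice (20–24 g). Compound or reference given ip in saline (10 mL/kg) 15 min before ip 0.6% aqueous acetic acid (10 mL/kg). Stretches (back arching, pelvic rotation, hind-limb extension) counted over 10 min, beginning 10 min after acid. ANOVA + Fisher PLSD versus control.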

Mus musculus [15] = test: Antinociceptive activity against acetic acid-induced writhing in NMRI mouse assessed as number of stretches at 0.1 mg/kg, ip by writhing test; assay type: functional; details: route intraperitoneal; in short: as §4
Mus musculus [16] = test: Antinociceptive activity against acetic acid-induced writhing in NMRI mouse assessed as number of stretches at 1 mg/kg, ip by writhing test; assay type: functional; details: route intraperitoneal; in short: as §4
Mus musculus [17] = test: Analgesic activity in NMRI mouse assessed as reaction time taken to lick fore paw at 8 mg/kg, ip after 15 mins of administration by hot plate test; assay type: functional; details: route intraperitoneal
In short: (§5)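 Hot plate at 55 °C, male NMRI mice (20–24 g), groups of 10. Drug given ip in saline (10 mL/kg). Baseline latency to forepaw licking taken twice before dosing, and mice had to respond within 4–12 s. Latency read at 15 and 30 min after injection, with a 30 s cutoff. Data as mean ± SEM, ANOVA plus Fisher PLSD.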

Mus musculus [18] = test: Analgesic activity in NMRI mouse assessed as reaction time taken to lick fore paw at 8 mg/kg, ip after 30 mins of administration by hot plate test; assay type: functional; details: route intraperitoneal; in short: as §5
Mus musculus [19] = test: Inhibition of scopolamine-induced immediate working memory deficit in NMRI mouse at 1 mg/kg, ip by Y-maze test relative to control; assay type: functional; parameters: scale not given: the % may be the effect or the level left; details: route intraperitoneal
In short: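 Spontaneous alternation in male NMRI mice. Scopolamine 1 mg/kg ip in saline induces the working-memory deficit; groups are saline+saline, saline+scopolamine, drug+saline and drug+scopolamine. Alternation % = actual alternations/(total arm entries − 2) × 100. ANOVA plus Fisher PLSD, p<0.05.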

Mus musculus [20] = test: Antinociceptive activity against acetic acid-induced writhing in NMRI mouse assessed as number of stretches at 5 mg/kg, ip by writhing test; assay type: functional; details: route intraperitoneal; in short: as §4
Mus musculus [21] = test: Antinociceptive activity against acetic acid-induced writhing in NMRI mouse assessed as number of stretches at 30 mg/kg, ip by writhing test; assay type: functional; details: route intraperitoneal; in short: as §4
[22] = molecular target: T1, 5-hydroxytryptamine receptor 3A; test: Binding affinity at 5HT3 receptor
[23] = molecular target: 5-hydroxytryptamine receptor 4 (Homo sapiens, UniProt Q13639); test: Binding affinity at 5HT4 receptor
Sequence of 5-hydroxytryptamine receptor 4 (Homo sapiens, UniProt Q13639) (Q13639 whole entry): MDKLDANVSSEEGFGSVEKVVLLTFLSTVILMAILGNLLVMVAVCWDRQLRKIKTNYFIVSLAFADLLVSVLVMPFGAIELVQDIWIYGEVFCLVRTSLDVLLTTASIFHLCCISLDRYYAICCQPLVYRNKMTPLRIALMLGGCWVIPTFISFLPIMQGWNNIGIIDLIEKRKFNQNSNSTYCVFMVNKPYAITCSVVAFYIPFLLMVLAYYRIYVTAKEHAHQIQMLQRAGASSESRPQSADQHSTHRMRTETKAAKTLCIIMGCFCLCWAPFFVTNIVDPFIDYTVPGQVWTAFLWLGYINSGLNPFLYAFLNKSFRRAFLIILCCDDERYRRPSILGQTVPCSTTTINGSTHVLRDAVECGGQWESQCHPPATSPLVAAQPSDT

Sequence of 5-hydroxytryptamine receptor 4 (Cavia porcellus, UniProt O70528) (O70528 whole entry): as the sequence (O70528 whole entry) above

For c1ccc(CN2CCN(c3nc4ccsc4n4cccc34)CC2)cc1, the IC50 [1] was over 10 µM and the IC50 [2] was 1.41 nM.

Work on CCCCN1CCC(COc2nc3ccsc3n3cccc23)CC1 yielded an inhibition [3] of 31%, a Ki [1] of 20.9 nM and an IC50 [4] of 5.25 µM. For the same molecule, the IC50 [5] was 0.166 µM, the IC50 [6] was 52.5 nM and the IC50 [7] was 29.5 µM. It also gave an IC50 [8] of over 10 µM, an IC50 [9] of over 10 µM and an IC50 [10] of over 1000 nM. The inhibition [11] was 100%.

With COC(=O)C(c1ccccc1)C1CCCCN1 (configuration not stated) [METHYLPHENIDATE] the Activity (Mus musculus [12]) was “Toxic”.

With OCCN1CCN(CCCN2c3ccccc3Sc3ccc(Cl)cc32)CC1 [PERPHENAZINE] the Activity (Mus musculus [13]) was “Toxic”.

With COc1[nH]c2ccc(F)cc2c1C(=O)OCC1CCN(CCNS(C)(=O)=O)CC1 the Activity (Mus musculus [14]) was 19.1, the Activity (Mus musculus [15]) was 13.2 and the Activity (Mus musculus [16]) was 12.9.

Molecule CN1CC[C@]23c4c5ccc(O)c4O[C@H]2[C@@H](O)C=C[C@H]3[C@H]1C5 [MORPHINE] has a Time (Mus musculus [17]) of 30 s and a Time (Mus musculus [18]) of 26 s.

Molecule COC(=O)C1=CCCN(C)C1 [ARECOLINE] has an Activity (Mus musculus [19]) of 64%.

CCN1CCC(COc2nc3ccsc3n3cccc23)CC1 gave an inhibition [3] of 42%, a Ki [1] of 19.1 nM and an IC50 [4] of over 100 µM. The IC50 [5] was 8.13 µM, the IC50 [6] was 9.77 nM and the IC50 [7] was 5.62 µM. The IC50 [8] was over 1 µM, the IC50 [9] was over 10 µM and the IC50 [10] was over 1000 nM. The inhibition [11] was 84%.

CN1C(C(=O)Nc2ccccn2)=C(O)c2ccccc2S1(=O)=O [PIROXICAM] showed an Activity (Mus musculus [20]) of 2.2.

In the case of CC(=O)Oc1ccccc1C(=O)O [ASPIRIN], the Activity (Mus musculus [21]) is reported as 8.3.

Molecule Cn1cc(C(=O)OCC2CCN(CCNS(C)(=O)=O)CC2)c2ccccc21 has an Activity (Mus musculus [14]) of 21.1, an Activity (Mus musculus [15]) of 14.8 and an Activity (Mus musculus [16]) of 14.3. It also gave a Ki [22] of over 10 µM and a Ki [23] of 0.158 nM.
